{"source": "paper PMC5900965", "about": "(Clinical Pharmacology in Drug Development, 2017)", "key": {"[1]": {"assay": "Phase 1 study safety and tolerability", "type": "in vivo, human"}, "CYP3A [2]": {"target": "T1, CYP3A (Homo sapiens, UniProt P08684)", "T1 sequence (P08684 2-503)": "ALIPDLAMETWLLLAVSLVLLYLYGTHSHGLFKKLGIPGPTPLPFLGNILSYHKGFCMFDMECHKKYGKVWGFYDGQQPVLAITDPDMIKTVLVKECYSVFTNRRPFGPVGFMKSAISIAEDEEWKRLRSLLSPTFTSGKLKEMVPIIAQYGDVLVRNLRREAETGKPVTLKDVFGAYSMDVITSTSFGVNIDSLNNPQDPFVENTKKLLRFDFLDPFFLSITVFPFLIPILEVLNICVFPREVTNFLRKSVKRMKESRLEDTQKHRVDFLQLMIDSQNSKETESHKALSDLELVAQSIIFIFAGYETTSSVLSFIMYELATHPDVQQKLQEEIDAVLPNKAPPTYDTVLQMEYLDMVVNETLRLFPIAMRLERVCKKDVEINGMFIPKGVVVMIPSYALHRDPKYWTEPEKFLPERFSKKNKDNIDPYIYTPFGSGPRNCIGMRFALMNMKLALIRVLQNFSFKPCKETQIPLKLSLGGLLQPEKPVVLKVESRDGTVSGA", "assay": "clinical", "conditions": "in vivo; for Tmax: Tmax of midazolam, median (range)"}, "CYP1A2 [3]": {"target": "T2, CYP1A2 (Homo sapiens, UniProt P05177)", "T2 sequence (P05177 1-516)": "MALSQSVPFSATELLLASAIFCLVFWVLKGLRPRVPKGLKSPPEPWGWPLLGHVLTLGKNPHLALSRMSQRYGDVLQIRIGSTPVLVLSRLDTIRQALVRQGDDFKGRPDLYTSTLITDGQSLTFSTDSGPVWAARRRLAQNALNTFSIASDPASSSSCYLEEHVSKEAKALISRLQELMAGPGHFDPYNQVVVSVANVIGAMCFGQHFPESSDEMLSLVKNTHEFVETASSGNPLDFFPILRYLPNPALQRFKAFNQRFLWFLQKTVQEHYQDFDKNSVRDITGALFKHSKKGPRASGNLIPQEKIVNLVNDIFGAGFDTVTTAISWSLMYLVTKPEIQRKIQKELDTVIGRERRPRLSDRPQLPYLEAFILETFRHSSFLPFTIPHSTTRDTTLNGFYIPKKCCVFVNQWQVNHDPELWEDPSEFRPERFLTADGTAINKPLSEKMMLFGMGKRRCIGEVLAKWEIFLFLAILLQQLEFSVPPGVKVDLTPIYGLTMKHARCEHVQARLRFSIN", "assay": "biochemical", "type": "in vitro ADME"}, "CYP2B6": {"target": "T3, CYP2B6 (Homo sapiens, UniProt P20813)", "T3 sequence (P20813 1-491)": "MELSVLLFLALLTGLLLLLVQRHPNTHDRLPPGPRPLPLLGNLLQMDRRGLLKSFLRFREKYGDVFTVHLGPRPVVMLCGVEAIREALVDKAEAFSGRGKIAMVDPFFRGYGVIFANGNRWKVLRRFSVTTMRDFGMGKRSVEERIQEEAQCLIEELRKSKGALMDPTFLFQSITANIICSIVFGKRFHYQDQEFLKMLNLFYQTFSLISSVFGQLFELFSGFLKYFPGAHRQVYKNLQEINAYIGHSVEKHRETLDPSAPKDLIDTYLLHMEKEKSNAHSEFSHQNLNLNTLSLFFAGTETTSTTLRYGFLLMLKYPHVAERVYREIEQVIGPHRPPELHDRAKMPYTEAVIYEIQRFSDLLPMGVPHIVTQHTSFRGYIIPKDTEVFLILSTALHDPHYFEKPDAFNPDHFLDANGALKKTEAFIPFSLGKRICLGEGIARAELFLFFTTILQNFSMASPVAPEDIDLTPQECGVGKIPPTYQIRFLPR", "assay": "Reversible inhibition of CYP2B6 in pooled human liver microsomes", "type": "in vitro ADME"}, "[4]": {"assay": "Clinical plasma exposure after oral PF-04171327", "type": "in vivo, human", "conditions": "25‐mg steady‐state administration of PF‐04171327"}, "CYP2C19": {"target": "CYP2C19 (Homo sapiens, UniProt P33261)", "sequence (P33261 whole entry)": "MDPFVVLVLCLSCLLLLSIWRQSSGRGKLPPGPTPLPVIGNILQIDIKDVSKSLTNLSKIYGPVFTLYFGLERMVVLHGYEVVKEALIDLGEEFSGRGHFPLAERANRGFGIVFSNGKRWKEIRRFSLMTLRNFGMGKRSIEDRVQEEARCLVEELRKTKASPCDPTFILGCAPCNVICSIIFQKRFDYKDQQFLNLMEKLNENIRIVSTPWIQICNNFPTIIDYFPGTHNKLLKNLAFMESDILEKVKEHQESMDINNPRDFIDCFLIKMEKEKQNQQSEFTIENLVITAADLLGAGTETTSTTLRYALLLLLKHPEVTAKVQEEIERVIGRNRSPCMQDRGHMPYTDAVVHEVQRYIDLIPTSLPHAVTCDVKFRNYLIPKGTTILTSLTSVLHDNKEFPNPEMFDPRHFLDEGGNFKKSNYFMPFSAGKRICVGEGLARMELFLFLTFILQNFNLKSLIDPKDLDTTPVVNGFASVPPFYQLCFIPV", "assay": "Reversible inhibition of CYP2C19 in pooled human liver microsomes", "type": "in vitro ADME"}, "CYP3A4 mRNA": {"tested_on": "CYP3A4 mRNA", "assay": "Induction of CYP3A mRNA in cryopreserved human hepatocytes", "type": "in vitro ADME", "conditions": "for Estimated Emax (Fold Induction): highest fold induction observed"}, "[5]": {"conditions": "cited from earlier work"}, "CYP3A4/5": {"tested_on": "CYP3A4/5", "assay": "Time-dependent inhibition of CYP3A in pooled human liver microsomes", "type": "in vitro ADME"}, "CYP2C9": {"target": "CYP2C9 (Homo sapiens, UniProt P11712)", "sequence (P11712 whole entry)": "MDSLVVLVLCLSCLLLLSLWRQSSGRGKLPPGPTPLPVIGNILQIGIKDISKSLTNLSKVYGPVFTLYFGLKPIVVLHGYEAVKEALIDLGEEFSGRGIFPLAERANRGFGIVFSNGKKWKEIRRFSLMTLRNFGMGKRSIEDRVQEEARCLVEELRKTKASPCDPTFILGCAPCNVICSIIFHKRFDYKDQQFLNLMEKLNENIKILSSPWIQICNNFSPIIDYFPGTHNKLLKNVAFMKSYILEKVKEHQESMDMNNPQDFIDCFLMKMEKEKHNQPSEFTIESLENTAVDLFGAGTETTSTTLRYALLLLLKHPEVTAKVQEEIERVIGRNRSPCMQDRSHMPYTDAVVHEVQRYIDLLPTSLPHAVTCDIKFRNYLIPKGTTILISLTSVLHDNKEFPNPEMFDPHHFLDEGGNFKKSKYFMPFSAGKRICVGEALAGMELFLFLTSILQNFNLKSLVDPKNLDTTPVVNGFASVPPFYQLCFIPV", "assay": "Reversible inhibition of CYP2C9 in pooled human liver microsomes", "type": "in vitro ADME"}, "CYP2D6 [6]": {"target": "T4, CYP2D6 (Homo sapiens, UniProt P10635)", "T4 sequence (P10635 whole entry)": "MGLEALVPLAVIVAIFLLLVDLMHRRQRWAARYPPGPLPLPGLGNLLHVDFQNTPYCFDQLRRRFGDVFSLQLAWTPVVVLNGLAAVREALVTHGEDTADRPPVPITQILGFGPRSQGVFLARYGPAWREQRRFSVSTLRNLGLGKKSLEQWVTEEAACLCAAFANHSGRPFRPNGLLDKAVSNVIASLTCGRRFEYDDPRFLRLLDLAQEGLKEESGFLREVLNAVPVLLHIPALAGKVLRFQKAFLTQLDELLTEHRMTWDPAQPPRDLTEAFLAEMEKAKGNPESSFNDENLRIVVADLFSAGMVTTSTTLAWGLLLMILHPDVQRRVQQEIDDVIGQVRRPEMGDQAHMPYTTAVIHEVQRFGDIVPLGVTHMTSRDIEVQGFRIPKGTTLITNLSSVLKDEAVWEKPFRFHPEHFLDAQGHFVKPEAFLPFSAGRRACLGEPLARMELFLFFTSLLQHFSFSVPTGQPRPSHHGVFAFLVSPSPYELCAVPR", "assay": "Time-dependent inhibition of CYP2D6 in pooled human liver microsomes", "type": "in vitro ADME"}, "CYP2C8": {"target": "T5, CYP2C8 (Homo sapiens, UniProt P10632)", "T5 sequence (P10632 1-490)": "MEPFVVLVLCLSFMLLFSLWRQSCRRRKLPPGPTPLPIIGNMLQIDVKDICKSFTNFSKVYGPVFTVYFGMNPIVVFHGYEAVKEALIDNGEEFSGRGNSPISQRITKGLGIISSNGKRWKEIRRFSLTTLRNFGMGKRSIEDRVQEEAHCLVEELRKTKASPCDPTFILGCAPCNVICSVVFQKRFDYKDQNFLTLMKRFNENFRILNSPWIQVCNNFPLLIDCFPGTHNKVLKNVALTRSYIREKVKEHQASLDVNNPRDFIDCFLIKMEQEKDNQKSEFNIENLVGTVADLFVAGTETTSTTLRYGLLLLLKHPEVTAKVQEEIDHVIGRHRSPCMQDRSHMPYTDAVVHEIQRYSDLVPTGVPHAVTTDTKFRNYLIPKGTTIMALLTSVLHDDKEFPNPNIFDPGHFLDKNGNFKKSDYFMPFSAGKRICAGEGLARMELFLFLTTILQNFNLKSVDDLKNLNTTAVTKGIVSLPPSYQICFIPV", "assay": "Reversible inhibition of CYP2C8 in pooled human liver microsomes", "type": "in vitro ADME"}, "CYP1A2 [7]": {"tested_on": "CYP1A2", "type": "in vitro ADME", "conditions": "human hepatocytes, 72 hours; data not shown"}, "CYP3A [8]": {"target": "T1, CYP3A", "assay": "Reversible inhibition of CYP3A in pooled human liver microsomes", "type": "in vitro ADME"}, "CYP2D6 [9]": {"target": "T4, CYP2D6", "assay": "Reversible inhibition of CYP2D6 in pooled human liver microsomes", "type": "in vitro ADME"}, "[10]": {"conditions": "at 0.76 mg/mL microsomal protein; ref data on file; cited from earlier work"}, "[11]": {"tested_on": "CYP2C8, CYP2C9, CYP2D6 and CYP3A (range over these CYPs)", "assay": "Reversible CYP inhibition panel in human liver microsomes", "type": "in vitro ADME", "conditions": "pooled human liver microsomes"}, "CYP3A4": {"tested_on": "CYP3A4", "assay": "Induction of CYP3A4 enzyme activity in cryopreserved human hepatocytes", "type": "in vitro ADME", "conditions": "72 hours, positive defined as ≥2‐fold", "summary_of_the_method": "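Cryopreserved human hepatocytes from several lots, in collagen-coated wells, were exposed for 72 h to test compound (0.5–100 or 0.5–60 μM), vehicle, or rifampin (25 or 10 μM). After washing, testosterone (250 μM) or midazolam (30 μM) was added. 6β-Hydroxytestosterone was measured by HPLC-UV and 1′-hydroxymidazolam by LC-MS/MS. A ≥2-fold rise counted as positive. EC50 and Emax were fitted to the concentration–fold-induction curves.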"}, "[12]": {"conditions": "10 and 25 mg; patients with RA; week 8; cited from earlier work"}}, "note": "Where “and” joins values, the source holds several entries; their conditions need not be identical. Identical values can stand only once."}
{"smiles": "Cc1ncc2n1-c1ccc(Cl)cc1C(c1ccccc1F)=NC2", "note": "[Midazolam, midazolam]", "values": [{"measurement": "Treatment‐emergent AEs", "setting": "[1]; midazolam 2 mg only, 12 healthy volunteers", "value": "No TEAEs were reported"}, {"measurement": "AUC(0-inf)", "setting": "CYP3A [2]", "value": 20.3, "unit": "ng·h/mL"}, {"measurement": "AUC(0-t)", "setting": "CYP3A [2]", "value": 19.8, "unit": "ng·h/mL"}, {"measurement": "Cmax", "setting": "CYP3A [2]", "value": 7.2, "unit": "ng/mL"}, {"measurement": "half-life", "setting": "CYP3A [2]", "value": 3.34, "unit": "h"}, {"measurement": "Tmax", "setting": "CYP3A [2]", "value": "~0.5", "unit": "h"}, {"measurement": "AUC(0-inf)", "setting": "CYP3A [2]; po, 2 mg", "value": 21.2, "unit": "ng·h/mL"}, {"measurement": "AUC(0-t)", "setting": "CYP3A [2]; po, 2 mg", "value": 20.5, "unit": "ng·h/mL"}, {"measurement": "Cmax", "setting": "CYP3A [2]; po, 2 mg", "value": 8.03, "unit": "ng/mL"}, {"measurement": "half-life", "setting": "CYP3A [2]; po, 2 mg", "value": 3.87, "unit": "h"}, {"measurement": "Tmax", "setting": "CYP3A [2]; po, 2 mg", "value": "~0.5", "unit": "h"}]}
{"smiles": "Cc1ncccc1NC(=O)c1ccc2c(c1)CC[C@@H]1C[C@@](O)(C(F)(F)F)CC[C@@]21Cc1ccccc1", "note": "[PF‐00251802, dagrocorat]", "values": [{"measurement": "IC50", "setting": "CYP1A2 [3]", "value": "> 30000", "unit": "nM"}, {"measurement": "IC50", "setting": "CYP2B6", "value": "> 30000", "unit": "nM"}, {"measurement": "Unbound Cmax", "setting": "[4]", "value": "approximately 2.1 ng/mL and ~4.2 nM"}, {"measurement": "IC50", "setting": "CYP2C19", "value": "> 30000", "unit": "nM"}, {"measurement": "Estimated Emax (Fold Induction)", "setting": "CYP3A4 mRNA; Lot 1, expt 1", "value": 13, "unit": "Fold Induction"}, {"measurement": "Estimated Emax (Fold Induction)", "setting": "CYP3A4 mRNA; Lot 1, expt 2", "value": 4.7, "unit": "Fold Induction"}, {"measurement": "Estimated Emax (Fold Induction)", "setting": "CYP3A4 mRNA; Lot 2, expt 1", "value": 40, "unit": "Fold Induction"}, {"measurement": "Estimated Emax (Fold Induction)", "setting": "CYP3A4 mRNA; Lot 2, expt 2", "value": 22, "unit": "Fold Induction"}, {"measurement": "Induction of CYP3A4 mRNA", "setting": "CYP3A4 mRNA; all lots tested, positive defined as ≥4‐fold induction based on mRNA", "value": "Induction of CYP3A4 mRNA was observed"}, {"measurement": "Estimated total Cmax", "setting": "[5]; 25‐mg steady‐state administration of PF‐04171327, ref Miyoshi et al 11, Weatherley et al 22, unpublished data", "value": "approximately 300 ng/mL"}, {"measurement": "Time to achieve apparent steady‐state concentrations", "setting": "[5]; multiple‐dose study of PF‐04171327 in healthy volunteers", "value": 12, "unit": "days"}, {"measurement": "Cmax", "setting": "[5]; read-out: Estimated total Cmax, 25‐mg steady‐state administration of PF‐04171327, ref Miyoshi et al 11, Weatherley et al 22, unpublished data", "value": "~610", "unit": "nM"}, {"measurement": "Concentrations at which time‐dependent inhibition of CYP3A was shown", "setting": "CYP3A4/5; midazolam as marker substrate", "value": "≥ 80", "unit": "nM"}, {"measurement": "kinact/KI", "setting": "CYP3A4/5; midazolam, slope of kobs versus [I] curve", "value": 1200, "unit": "M⁻¹ s⁻¹"}, {"measurement": "IC50", "setting": "CYP2C9", "value": 1800, "unit": "nM"}, {"measurement": "Ki", "setting": "CYP2D6 [6]", "value": 570, "unit": "nM"}, {"measurement": "kinact/KI", "setting": "CYP2D6 [6]; dextromethorphan", "value": 367, "unit": "M⁻¹ s⁻¹"}, {"measurement": "Concentrations at which time‐dependent inhibition of CYP2D6 was shown", "setting": "CYP2D6 [6]; dextromethorphan as probe substrate", "value": "≥ 600", "unit": "nM"}, {"measurement": "IC50", "setting": "CYP2C8", "value": 480, "unit": "nM"}, {"measurement": "Induction of CYP1A2 enzyme activity", "setting": "CYP1A2 [7]", "value": "No induction"}, {"measurement": "IC50", "setting": "CYP3A [8]; probe felodipine (oxidation)", "value": 1300, "unit": "nM"}, {"measurement": "IC50", "setting": "CYP3A [8]; probe midazolam (1′-hydroxylation)", "value": 4600, "unit": "nM"}, {"measurement": "IC50", "setting": "CYP3A [8]; probe testosterone (6β-hydroxylation)", "value": 1000, "unit": "nM"}, {"measurement": "IC50", "setting": "CYP2D6 [9]", "value": 570, "unit": "nM"}, {"measurement": "Fraction unbound in microsomes", "setting": "[10]", "value": "approximately 0.22"}, {"measurement": "IC50", "setting": "[11]", "value": "480 to 4600", "unit": "nM"}, {"measurement": "Induction of CYP3A4 enzyme activity", "setting": "CYP3A4", "value": "not observed"}]}
{"smiles": "Cc1ncccc1NC(=O)c1ccc2c(c1)CC[C@@H]1C[C@@](OP(=O)(O)O)(C(F)(F)F)CC[C@@]21Cc1ccccc1", "note": "[PF‐04171327, fosdagrocorat]", "values": [{"measurement": "SAEs or deaths", "setting": "[1]; coadministration of PF‐04171327 and midazolam", "value": "No SAEs or deaths were reported"}, {"measurement": "Detection in systemic circulation", "setting": "[5]; single or multiple ascending‐dose phase 1 studies, lower limit of quantification 0.5 ng/mL, ref Pfizer, unpublished data", "value": "not detected"}, {"measurement": "Efficacy in improving signs and symptoms of RA", "setting": "[12]", "value": "superior efficacy relative to placebo and comparable efficacy relative to prednisone"}]}
